This note sets out measurements from ChEMBL document CHEMBL3525903 (Drug Metab Dispos, 2013).

Holding throughout (type): ADME, cell-based
Data set [1] concerns P-glycoprotein. Description: Permeability assessed as human P-glycoprotein-mediated transport across apical to basolateral side expressed in pig LLC-PK1 cells at 2 uM by liquid scintillation counting.
In data set [2] the test system is P-glycoprotein. Nature of the data set: Permeability assessed as human P-glycoprotein-mediated active membrane transport by measuring basolateral to apical side expressed in pig LLC-PK1 cells by Transwell experiment/liquid scintillation counting. The settings on record: read-out: permeability.
The nature of data set [3]: Permeability assessed as human P-glycoprotein-mediated transport across apical to basolateral side expressed in pig LLC-PK1 cells by measuring membrane permeability time by Transwell experiment/liquid scintillation counting.
Data set [4] has as its target T1, Solute carrier family 22 member 11 (Homo sapiens, UniProt Q9NSA0).
T1 sequence (Q9NSA0 whole entry): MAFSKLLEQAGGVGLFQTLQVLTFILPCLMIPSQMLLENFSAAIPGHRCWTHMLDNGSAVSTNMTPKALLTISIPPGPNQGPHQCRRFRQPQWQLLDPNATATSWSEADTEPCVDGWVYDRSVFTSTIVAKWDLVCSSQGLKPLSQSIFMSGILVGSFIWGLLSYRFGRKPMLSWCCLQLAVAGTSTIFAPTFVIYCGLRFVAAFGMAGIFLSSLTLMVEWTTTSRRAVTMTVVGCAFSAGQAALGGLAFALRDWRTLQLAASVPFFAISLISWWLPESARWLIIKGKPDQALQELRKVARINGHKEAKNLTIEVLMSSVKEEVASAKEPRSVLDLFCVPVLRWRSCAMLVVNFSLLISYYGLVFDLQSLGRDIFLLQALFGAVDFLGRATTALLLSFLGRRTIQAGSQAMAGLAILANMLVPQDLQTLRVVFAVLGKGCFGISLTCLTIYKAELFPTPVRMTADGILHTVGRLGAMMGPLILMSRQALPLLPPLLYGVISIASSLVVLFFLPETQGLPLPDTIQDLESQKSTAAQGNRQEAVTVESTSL
Description: Inhibition of OAT4 (unknown origin) expressed in HEK293 cells assessed as reduction of [3H]E-sul substrate uptake at 100 uM by liquid scintillation counting. The settings on record: hek293, 100 µM. In short, it runs like this: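 HEK293 cells transiently transfected with OAT, OATP or OCT plasmid (FuGENE6; 24 h, then 24 h more with sodium butyrate), or stable OCTN1/OCTN2 lines; vector-transfected cells as control. Washed, preincubated 15–60 min at 37 °C in modified Krebs-Henseleit/25 mM HEPES buffer. Uptake of radiolabelled substrate, 100 µM inhibitor. Cells lysed in NaOH and counted by scintillation; counts normalised to medium radioactivity and Lowry protein; vector uptake subtracted.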

In general, Papp A→B refers to how fast a substance crosses the layer from the apical side. As for `CC#CCn1c(N2CCC[C@@H](N)C2)nc2c1c(=O)n(Cc1nc(C)c3ccccc3n1)c(=O)n2C` [LINAGLIPTIN], in the data set with P-glycoprotein [1], the Papp A→B at 2 µM turned out to be 4.21 ×10⁻⁶ cm/s. Further, the Papp B→A in the data set with P-glycoprotein [2] came to 27.4 ×10⁻⁶ cm/s. Moreover, the Time in data set [3] amounted to 4.4 h. In addition, the “inhibition (INH)” value in data set [4] is given as 0%.
